Measurements taken from ChEMBL document CHEMBL1132156, “Synthesis and structure-activity relationships of potential anticancer agents: alkylcarbamates of 3-(9-acridinylamino)-5-hydroxymethylaniline” (J Med Chem, 1999).

Columns and labels:
HL-60 = assay: In vitro inhibition of human leukemic HL-60 cell growth in culture; assay type: functional, cell-based
In short: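 HL-60 cells were seeded at 5×10^4 cells/mL in RPMI 1640 with 10% heat-inactivated FBS, penicillin and streptomycin, at 37 °C in 5% CO2. Cells were exposed for 72 h to six or seven drug concentrations, run in duplicate. Viability was read by XTT-tetrazolium microculture absorbance, and IC50 was derived from median-effect plot analysis.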

Mus musculus [1] = assay: […] anticancer activity against B6D2F-1 mice bearing P388 leukemia measured by the Average survival time(day+/-SD) at an intravenous dose of 4(mg/kg).; assay type: functional
In short: (§1)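 Male B6D2F1 mice, 8 weeks old, 20–25 g. P388/0 ascites cells (0.2 mL, ascites:saline 1.10) were implanted iv on day 0, and the tumor grew in the liver. Drug was given iv by tail vein on days 1, 3, 5, 7 and 9 (Q2Dx5), with 4–5 mice per group. Survival time was scored as 8 a.m. (0.0), 1 p.m. (0.25) or 5 p.m. (0.5) deaths. %ILS was averaged against untreated controls, and toxic deaths were counted.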

Mus musculus [2] = assay: […] anticancer activity against B6D2F-1 mice bearing P388 leukemia measured by the average survival time(day+/-SD) at an intravenous dose of 3(mg/kg)..; assay type: functional; in short: as §1
Mus musculus [3] = assay: […] anticancer activity against B6D2F-1 mice bearing P388 leukemia measured by the average weight change(g) after day 7 at an intravenous dose of 3(mg/kg).; assay type: functional
In short: (§2)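 Male B6D2F1 mice (8 weeks old, 20–25 g) were implanted iv on day 0 with P388/0 ascites cells (0.2 mL; ascites:saline = 1.10). Tumor grew in the liver. Drug was given iv via the tail vein, Q2Dx5, on days 1, 3, 5, 7 and 9. Body weight was recorded on days 1, 7, 9 and 11 and reported as the average change (g).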

Mus musculus [4] = assay: […] anticancer activity against B6D2F-1 mice bearing P388 leukemia measured by the average weight change(g) after day 7 at an intravenous dose of 4(mg/kg).; assay type: functional; in short: as §2
Mus musculus [5] = assay: […] anticancer activity against B6D2F-1 mice bearing P388 leukemia measured by the average weight change(g) after day 9 at an intravenous dose of 4(mg/kg).; assay type: functional; in short: as §2
Mus musculus [6] = assay: […] anticancer activity against B6D2F-1 mice bearing P388 leukemia measured by the average weight change(g) after day 11 at an intravenous dose of 4(mg/kg).; assay type: functional
In short: (§3)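 Male B6D2F1 mice (8 weeks old, 20–25 g) were implanted iv on day 0 with P388/0 ascites cells (0.2 mL; ascites:saline 1.10), which grew in the liver. Drug was given iv via the tail vein, Q2Dx5, on days 1, 3, 5, 7 and 9. Groups had 4–5 mice. Day 1 value is mean body weight; later days are weight change.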

Mus musculus [7] = assay: […] anticancer activity against B6D2F-1 mice bearing P388 leukemia measured by the average weight change(g) after day 11 at an intravenous dose of 3(mg/kg).; assay type: functional; in short: as §3
Mus musculus [8] = assay: […] anticancer activity against B6D2F-1 mice bearing P388 leukemia measured by the increase in lifespan(%) at an intravenous dose of 3(mg/kg)..; assay type: functional; in short: as §1
Mus musculus [9] = assay: […] anticancer activity against B6D2F-1 mice bearing P388 leukemia measured by the increase in lifespan(%) at an intravenous dose of 4(mg/kg).; assay type: functional; in short: as §1
Mus musculus [10] = assay: […] anticancer activity against 5 B6D2F-1 mice bearing P388 leukemia measured by the toxicity death at an intravenous dose of 3(mg/kg)..; assay type: organism-based; conditions: in vivo; in short: as §1
Mus musculus [11] = assay: […] anticancer activity against 5 B6D2F-1 mice bearing P388 leukemia measured by the toxicity death at an intravenous dose of 4(mg/kg).; assay type: organism-based; conditions: in vivo; in short: as §1
Mus musculus [12] = assay: […] anticancer activity against B6D2F-1 mice bearing P388 leukemia measured by the average body weight(g) after day 1 at an intravenous dose of 3(mg/kg).
Mus musculus [13] = assay: […] anticancer activity against B6D2F-1 mice bearing P388 leukemia measured by the average body weight(g) after day 1 at an intravenous dose of 4(mg/kg).

| SMILES | IC50 (HL-60) [µM] | other results |
| --- | --- | --- |
| CCOC(=O)Nc1cc(CO)cc(Nc2c3cccc(OC)c3nc3c(C(=O)NCCN(C)C)cccc23)c1 | 0.0097 |  |
| COC(=O)Nc1cc(CO)cc(Nc2c3ccccc3nc3ccccc23)c1 | 0.0085 |  |
| O=C(Nc1cc(CO)cc(Nc2c3ccccc3nc3ccccc23)c1)Oc1ccccc1 | 0.161 |  |
| Nc1cc(CO)cc(Nc2c3ccccc3nc3c(Cl)cccc23)c1 | 0.37 |  |
| CCOC(=O)Nc1cc(CO)cc(Nc2c3ccccc3nc3c(F)cccc23)c1 | 0.031 |  |
| CCOC(=O)Nc1cc(CO)cc(Nc2c3ccccc3nc3c(C)cccc23)c1 | 0.0047 |  |
| CNC(=O)c1cccc2c(Nc3cc(N)cc(CO)c3)c3ccccc3nc12 | 0.29 |  |
| CCOC(=O)Nc1cc(CO)cc(Nc2c3ccccc3nc3c(C(=O)NC)cccc23)c1 | 0.088 |  |
| Nc1cc(CO)cc(Nc2c3ccccc3nc3c(Br)cccc23)c1 | 1.5 |  |
| CCOC(=O)Nc1cc(CO)cc(Nc2c3cccc(OC)c3nc3c(C(=O)NC)cccc23)c1 | 0.032 |  |
| Nc1cc(CO)cc(Nc2c3ccccc3nc3c(F)cccc23)c1 | 0.15 |  |
| CCOC(=O)Nc1cc(CO)cc(Nc2c3ccccc3nc3c(Br)cccc23)c1 | 0.13 |  |
| CCOC(=O)Nc1cc(CO)cc(Nc2c3ccccc3nc3c([N+](=O)[O-])cccc23)c1 | 3.8 |  |
| CC(C)COC(=O)Nc1cc(CO)cc(Nc2c3ccccc3nc3ccccc23)c1 | 0.009 |  |
| COc1cccc2c1C(=O)c1c(O)c3c(c(O)c1C2=O)C[C@@](O)(C(=O)CO)C[C@@H]3O[C@H]1C[C@H](N)[C@H](O)[C@H](C)O1 [DOXORUBICIN] |  | Average survival (Mus musculus [1]): 27.4 days; Average survival (Mus musculus [2]): 14.2 days; Average weight change (Mus musculus [3]): -0.4 g; Average weight change (Mus musculus [4]): -1.4 g; Average weight change (Mus musculus [5]): -1.6 g; Average weight change (Mus musculus [6]): -3.2 g; Average weight change (Mus musculus [7]): -3.6 g; Increase in life-span (Mus musculus [8]): 122%; Increase in life-span (Mus musculus [9]): 328%; Toxicity related death (Mus musculus [10]): 0; Toxicity related death (Mus musculus [11]): 0; Body weight (Mus musculus [12]): 23 g; Body weight (Mus musculus [13]): 23.6 g |
